Read-outs that look alike come from different tables or passages of the source.
Columns and labels:
hSULT2A1 [1] = target: T1, hSULT2A1 (Homo sapiens, UniProt Q06520); assay: Binding of PAP to quinone-pretreated hSULT2A1; conditions: in the absence of DHEA; pretreatment with 10 μM quinone
T1 sequence (Q06520 1-285): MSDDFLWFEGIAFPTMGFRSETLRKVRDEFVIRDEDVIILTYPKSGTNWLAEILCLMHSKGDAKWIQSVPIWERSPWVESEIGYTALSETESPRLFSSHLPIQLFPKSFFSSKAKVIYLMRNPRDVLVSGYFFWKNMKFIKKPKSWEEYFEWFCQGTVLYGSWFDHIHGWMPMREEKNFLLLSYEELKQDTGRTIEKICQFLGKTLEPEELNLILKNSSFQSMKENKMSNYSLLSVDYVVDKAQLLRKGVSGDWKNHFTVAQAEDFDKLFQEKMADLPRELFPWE
Outline: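 Purified recombinant hSULT2A1 was expressed in E. coli BL21(DE3) and pretreated with test compound for 1 h at 25 °C. It was then placed at 15 nM final (dimer) in 0.25 M potassium phosphate, pH 7.4, without DHEA, 20 min before titration. PAP was added to 0.5–300 μM final at 37 °C. Intrinsic fluorescence (ex 290/em 347 nm) was read 10 s after each addition, dilution-corrected, in duplicate. Dissociation constants were derived.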

hSULT2A1 [2] = target: T1, hSULT2A1; assay: Structural modification of hSULT2A1 by quinones, proteolytic digestion and LC/MS; conditions: 15 μM hSULT2A1 with 250 μM quinone, 1 h, pH 8.0, 25 °C
Outline: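 Recombinant hSULT2A1 was expressed in E. coli BL21(DE3), purified, and desalted of DTT into 50 mM Tris-HCl pH 8.0. 15 μg enzyme was reacted with quinone (17:1 molar ratio), then alkylated with 45 mM final 4-vinylpyridine for 1 h. Digestion used 0.6 μg trypsin with 10% v/v acetonitrile at 37 °C for 16 h, plus 1 μg Glu-C where needed. Peptides were analysed by LC/MS.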

hSULT2A1 [3] = target: T1, hSULT2A1; assay type: biochemical; conditions: 100-fold dilution, 0.5 μM DHEA (Figure 4)
Outline: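 E. coli-expressed, purified hSULT2A1 was preincubated with test compound for 1 h at 25 °C, then diluted 100-fold into a standard assay containing 0.5 μM 3H-DHEA. The mixture was prewarmed at 37 °C for 2 min, and the reaction was started with 30 ng of enzyme. It ran for 3 or 4 min at 37 °C to keep initial velocity. Runs were in triplicate, mean ± SD, compared with untreated enzyme by paired two-tailed t test (p < 0.05).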

| Molecule | Binding of PAP to the pretreated enzyme (hSULT2A1 [1]) | Protein adducts at cysteines of hSULT2A1 (hSULT2A1 [2]) | Catalytic activity of hSULT2A1 following preincubation with PBQ (hSULT2A1 [3]; PBQ 0.5 μM or 1.0 μM) | Catalytic activity of hSULT2A1 following preincubation with PBQ (hSULT2A1 [3]; PBQ 5.0 μM or higher) |
| --- | --- | --- | --- | --- |
| 4′-chlorophenyl-2,5-benzoquinone [4′-Cl-BQ] | no detectable binding of PAP | protein adducts were observed at Cys55 and Cys199 | – | – |
| O=C1C=CC(=O)C(c2ccccc2Cl)=C1 [2′-Cl-BQ, 2′-chlorophenyl-2,5-benzoquinone] | no detectable binding of PAP | protein adducts were observed at Cys55 and Cys199 | – | – |
| O=C1C=C(Cl)C(=O)C(c2ccc(Cl)cc2)=C1Cl [3,6,4′-triCl-BQ, 4′-chlorophenyl-3,6-dichloro-2,5-benzoquinone] | – | a dichlorinated adduct was found in the digested peptides containing Cys55 and Cys199 | – | – |
| O=C1C=CC(=O)C(c2ccccc2)=C1 [PBQ, phenyl-2,5-benzoquinone] | – | protein adducts were observed at Cys55 and Cys199 | increase in the catalytic activity | decreases in catalytic activity |
